{"source": "paper PMC6347715", "about": "(Proceedings of the National Academy of Sciences of the …, 2019)", "key": {"[1]": {"test_system": "Wolbachia pipientis (wAlbB) in C6/36 cells", "assay": "Anti-Wolbachia cell-based assay", "details": "C6/36, read-out: EC50 anti-Wolbachia, cell assay"}, "[2]": {"test_system": "Wolbachia within B. malayi mf", "assay": "B. malayi microfilaria time-kill assay", "assay_type": "cell-based, Brugia malayi", "details": "drug concentration 10 times EC50; exposures 1, 2, 6 d", "how_it_was_run": "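This is a time-kill variant of the 6-d B. malayi mf assay: 8,000 mf per well in supplemented RPMI at 37 °C, 5% CO2. Drug was removed by a wash step on the indicated exposure day. Wolbachia was then quantified by wsp/gst qPCR, with five replicates per time point per treatment. Results come from one experiment.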"}, "[3]": {"assay": "Aqueous solubility in pH 7.4 PBS buffer", "assay_type": "physicochemical"}, "[4]": {"assay": "Solubility in fasted state-simulated intestinal fluid", "assay_type": "physicochemical"}, "pKa": {"assay": "pKa", "assay_type": "physicochemical"}, "[5]": {"assay": "Permeability in LLC-PK1 cell assay", "assay_type": "in vitro ADME", "details": "pig"}, "P-gp": {"target": "P-gp (Homo sapiens, UniProt P08183)", "sequence (P08183 whole entry)": "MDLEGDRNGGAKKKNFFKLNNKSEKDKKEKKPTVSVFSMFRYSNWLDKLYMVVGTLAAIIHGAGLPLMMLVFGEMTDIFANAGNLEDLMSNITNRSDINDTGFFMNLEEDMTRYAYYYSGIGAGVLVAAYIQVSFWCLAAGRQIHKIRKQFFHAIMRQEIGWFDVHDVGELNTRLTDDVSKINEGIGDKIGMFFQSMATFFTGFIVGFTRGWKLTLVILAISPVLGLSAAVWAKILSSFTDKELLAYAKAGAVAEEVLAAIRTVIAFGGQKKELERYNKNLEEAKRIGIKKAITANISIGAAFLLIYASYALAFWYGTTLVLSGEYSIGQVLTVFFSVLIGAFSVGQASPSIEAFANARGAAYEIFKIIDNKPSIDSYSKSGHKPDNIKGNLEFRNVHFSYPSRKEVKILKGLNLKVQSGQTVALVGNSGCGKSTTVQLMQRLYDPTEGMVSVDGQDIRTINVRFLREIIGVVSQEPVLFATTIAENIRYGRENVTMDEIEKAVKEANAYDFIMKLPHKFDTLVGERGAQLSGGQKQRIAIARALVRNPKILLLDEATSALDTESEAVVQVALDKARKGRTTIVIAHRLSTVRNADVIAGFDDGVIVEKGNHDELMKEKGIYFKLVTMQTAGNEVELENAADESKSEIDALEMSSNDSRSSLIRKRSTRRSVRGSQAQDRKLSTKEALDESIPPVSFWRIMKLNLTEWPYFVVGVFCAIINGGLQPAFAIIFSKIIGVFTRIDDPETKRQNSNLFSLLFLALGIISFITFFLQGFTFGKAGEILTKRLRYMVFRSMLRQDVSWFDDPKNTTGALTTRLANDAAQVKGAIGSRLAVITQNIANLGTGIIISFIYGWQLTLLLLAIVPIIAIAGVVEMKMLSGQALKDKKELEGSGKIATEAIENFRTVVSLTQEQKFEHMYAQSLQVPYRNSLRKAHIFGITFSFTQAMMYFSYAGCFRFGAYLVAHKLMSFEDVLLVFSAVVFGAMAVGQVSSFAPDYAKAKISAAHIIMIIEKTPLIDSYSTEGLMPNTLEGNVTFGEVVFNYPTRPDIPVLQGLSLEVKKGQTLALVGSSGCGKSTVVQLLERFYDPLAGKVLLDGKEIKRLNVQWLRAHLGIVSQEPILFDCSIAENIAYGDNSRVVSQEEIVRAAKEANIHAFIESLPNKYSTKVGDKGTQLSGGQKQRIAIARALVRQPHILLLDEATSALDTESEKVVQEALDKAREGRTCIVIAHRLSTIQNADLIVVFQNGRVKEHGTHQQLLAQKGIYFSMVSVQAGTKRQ", "assay": "P-gp-mediated efflux", "assay_type": "in vitro ADME", "details": "not told"}, "CYP2C9": {"target": "CYP2C9 (Homo sapiens, UniProt P11712)", "sequence (P11712 whole entry)": "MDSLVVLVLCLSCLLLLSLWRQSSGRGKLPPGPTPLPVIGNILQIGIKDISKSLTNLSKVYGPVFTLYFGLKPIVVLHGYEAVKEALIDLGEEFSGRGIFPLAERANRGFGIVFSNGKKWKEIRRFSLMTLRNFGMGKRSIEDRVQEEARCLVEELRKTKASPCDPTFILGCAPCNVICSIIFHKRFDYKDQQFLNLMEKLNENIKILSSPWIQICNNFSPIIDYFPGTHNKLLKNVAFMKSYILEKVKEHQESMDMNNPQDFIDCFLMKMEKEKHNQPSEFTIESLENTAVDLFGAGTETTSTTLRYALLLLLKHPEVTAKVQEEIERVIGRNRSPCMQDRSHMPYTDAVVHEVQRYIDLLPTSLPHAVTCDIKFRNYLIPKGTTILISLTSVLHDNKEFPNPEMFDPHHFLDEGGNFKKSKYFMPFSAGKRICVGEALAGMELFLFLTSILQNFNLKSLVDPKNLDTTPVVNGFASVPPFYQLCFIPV", "assay": "CYP2C9 inhibition", "assay_type": "in vitro ADME"}, "CYP3A4": {"test_system": "CYP3A4", "assay": "CYP3A4 induction", "assay_type": "in vitro ADME", "details": "human"}, "[6]": {"test_system": "CYP1A, CYP2C9, CYP2C19, CYP2D6, CYP3A", "assay": "Time-dependent inhibition of five major human CYP450 isoforms", "assay_type": "in vitro ADME"}, "Mouse PK in BALB/c mice": {"assay": "Mouse PK in BALB/c mice", "details": "in vivo"}, "[7]": {"test_system": "Wolbachia within female B. malayi adult parasites", "assay": "Adult B. malayi SCID mouse model: Wolbachia load", "assay_type": "in vivo, Brugia malayi", "details": "100 mg/kg, 7 d orally"}, "B. malayi": {"test_system": "B. malayi", "assay": "Adult B. malayi SCID mouse model: parasitology readout", "assay_type": "in vivo, Brugia malayi", "details": "over the 6 wk of observation post treatment"}, "[8]": {"test_system": "Wolbachia in female adult L. sigmodontis", "assay": "L. sigmodontis gerbil model: Wolbachia load", "assay_type": "in vivo, Litomosoides sigmodontis", "details": "18 wk post treatment", "how_it_was_run": "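Female gerbils aged 6–8 wk were infected by exposure to Ornithonyssus bacoti mites carrying L. sigmodontis L3. Treatment started 13 wk after infection, with animals randomised into groups of n = 5–9. Test compound in PEG300/propylene glycol/water (55/25/20) was given by oral gavage at 2.5 mL/kg. At necropsy 18 wk after treatment start, worms were recovered from the serous cavities. Wolbachia was measured by ftsZ qPCR in 5–20 individual female worms. Groups were compared with untreated controls by Kruskal–Wallis with Dunn's test.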"}, "L. sigmodontis": {"test_system": "L. sigmodontis", "assay": "L. sigmodontis gerbil model: parasitology readout", "assay_type": "in vivo, Litomosoides sigmodontis", "how_it_was_run": "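Gerbils were infected with L. sigmodontis via mites and given oral treatment from 13 wk post infection. Starting at 12 wk post infection, 10 µL of saphenous-vein blood was taken every two weeks and diluted in 300 µL Hinkelmann solution. Samples were centrifuged at 400 × g for 5 min, and the pellet was resuspended in 1 mL. Total mf were counted microscopically in a Sedgewick Rafter chamber, with follow-up to 18 wk after treatment start.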"}}, "data": [{"compound": "C[C@H]1COCCN1c1nc(NCc2cccnc2C(F)(F)F)c2cccnc2n1", "note": "[AWZ1066S, (S)-2-(3-methylmorpholino)-N-((2-(trifluoromethyl)pyridin-3-yl)methyl)pyrido[2,3-d]pyrimidin-4-amine]", "values": [{"measurement": "EC50", "setting": "[1]", "value": "0.0025 ± 0.0004", "unit": "µM"}, {"measurement": "drug exposure needed for maximum reduction of Wolbachia", "setting": "[2]", "value": 1, "unit": "days"}, {"measurement": "solubility", "setting": "[3]", "value": 238, "unit": "µM"}, {"measurement": "solubility", "setting": "[4]", "value": 560, "unit": "µg/mL"}, {"measurement": "pKa", "setting": "pKa", "value": 5.6}, {"measurement": "Papp", "setting": "[5]", "value": 7.4, "unit": "×10⁻⁶ cm/s"}, {"measurement": "efflux ratio", "setting": "P-gp", "value": 7.8}, {"measurement": "IC50", "setting": "CYP2C9", "value": 9.7, "unit": "µM"}, {"measurement": "IC50", "setting": "CYP3A4", "value": 37, "unit": "µM"}, {"measurement": "time-dependent inhibition", "setting": "[6]", "value": "does not show any time-dependent inhibition"}, {"measurement": "bioavailability", "setting": "Mouse PK in BALB/c mice; BALB/c SCID, po", "value": "54 to 91", "unit": "%"}, {"measurement": "clearance", "setting": "Mouse PK in BALB/c mice; iv, 5 mg/kg, total clearance, dosed intravenously", "value": 7.83, "unit": "mL/min/kg"}, {"measurement": "Wolbachia reduction compared with the vehicle group", "setting": "[7]", "value": 98, "unit": "%"}, {"measurement": "mice in which release of mf was completely prevented", "setting": "B. malayi", "value": "9/10"}, {"measurement": "Wolbachia load reduction compared with control untreated animals", "setting": "[8]; 50 mg/kg orally twice daily 7 d", "value": "> 99", "unit": "%"}, {"measurement": "Wolbachia load reduction compared with control untreated animals", "setting": "[8]; 100 mg/kg orally twice daily 7 d", "value": "> 99", "unit": "%"}, {"measurement": "time from which peripheral blood microfilaremia began to decline", "setting": "L. sigmodontis; 7-d treatment", "value": 6, "unit": "wk post treatment"}, {"measurement": "time from which amicrofilaremia was evident", "setting": "L. sigmodontis; 7-d treatment groups, sustained until 18 wk", "value": 14, "unit": "wk post treatment"}, {"measurement": "Ames test result", "setting": "Ames test", "value": "negative"}]}]}
